mIAP act – mouse IAP activation | muIAP, CDP-Star luminescence, 30 min; active compounds read high; 1 = vehicle-only enzyme signal, 0 = enzyme-free wells | activation factor at 10 µM | hit rate 0.24% among 330,000 | AID 2805;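 active = activation factor of at least 2 at 20 µM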
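Assay system: mouse IAP enzyme; Reagent: CDP-Star chemiluminescent phosphatase substrate; Compound: DMSO-dissolved test compounds; Incubation: 30 min, room temperature; Technique: luminescence from enzymatic CDP-Star hydrolysis; Controls: DMSO-only wells and no-enzyme negative control.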
hIAP inh – human IAP inhibition | purified IAP, CDP-Star luminescence, 30 min | AID 2544 | hit rate 0.12% among 330,000 | inhibition, % at 10 µM | P09923;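 active = inhibition reaching a set limit with compound at 10 µM in the primary screen, cut at about 35% in these data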;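 note: plate controls were DMSO wells with enzyme for no effect and no-enzyme buffer wells for full effect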
Target sequence (P09923 whole entry, looked up): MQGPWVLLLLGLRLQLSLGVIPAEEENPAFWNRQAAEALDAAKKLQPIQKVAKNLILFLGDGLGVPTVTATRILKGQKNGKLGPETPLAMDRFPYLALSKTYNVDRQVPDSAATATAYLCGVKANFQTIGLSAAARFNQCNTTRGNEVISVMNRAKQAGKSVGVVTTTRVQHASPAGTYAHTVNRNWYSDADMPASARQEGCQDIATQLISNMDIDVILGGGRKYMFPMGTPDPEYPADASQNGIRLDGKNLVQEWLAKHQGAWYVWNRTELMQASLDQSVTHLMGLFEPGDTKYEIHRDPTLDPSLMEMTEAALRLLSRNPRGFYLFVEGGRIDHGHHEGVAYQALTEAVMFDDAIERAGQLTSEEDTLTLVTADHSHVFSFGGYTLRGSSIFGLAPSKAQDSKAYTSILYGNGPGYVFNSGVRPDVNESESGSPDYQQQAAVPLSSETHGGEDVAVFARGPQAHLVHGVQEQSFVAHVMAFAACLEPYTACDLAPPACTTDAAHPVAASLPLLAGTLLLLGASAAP
bIAP inhibitor – intestinal alkaline phosphatase (bovine) inhibition | purified bovine IAP, CDP-star luminescence, 30 min | inhibition, % at 20 µM | 190,000 tested, under 10 active | AID 1019;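 active = over 50% inhibition of intestinal alkaline phosphatase at 20 µM in the single-dose screen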
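test system = bovine IAP enzyme | medium = DEA buffer 100 mM, pH 9.8, with MgCl2 1.0 mM, ZnCl2 0.02 mM | detection = luminescence | dosing = single compound dose of 20 µM, 2% DMSO final | incubation = 30 min reaction at room temperature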
mIAP block – blocks mouse intestinal alkaline phosphatase | purified mouse IAP, CDP-Star luminescence, 30 min | inhibition, % at 10 µM | hit rate 0.2% among 330,000 | AID 2806;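 active = inhibition of at least 40% at 10 µM in the primary screen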;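 note: plate controls were DMSO with enzyme for no effect and no enzyme wells for full effect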
bIAP act – increases bovine intestinal alkaline phosphatase activity; hit rate 0.17% among 200,000; purified bovine IAP, CDP-star luminescence, 30 min; active compounds read high; fold of DMSO-control signal, blank-subtracted; AID 1016; activation factor at 20 µM;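 active = activation factor of 2 or more at 20 µM, a signal rise over negative controls twice the positive control's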
hIAP activ – increases human intestinal alkaline phosphatase activity. P09923. purified human IAP, CDP-Star luminescence, 30 min; active compounds read high; 1 = vehicle-only enzyme, 0 = enzyme-free background. activation factor at 10 µM. hit rate 0.16% among 330,000;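 active = activation factor of the enzyme at least 2-fold when tested at 20 µM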
hIAP act confirm – human IAP activation confirmation. purified IAP, CDP-Star luminescence, 30 min; active compounds read low. activation (%Activity, negative = activation), % at 8.3 µM. shares compounds with hIAP activ. AID 434926. hit rate 10% among 880;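 active = at least twofold enzyme activation in any of six single-dose repeats, which the averaged readout prints as negative percent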
An asterisk follows results filed as active; · = no result shown. Shown are actives, neighbours in structure and some others; about 0.77% of the full set was active somewhere.

SMILES	mIAP act	hIAP inh	bIAP inhibitor	mIAP block	bIAP act	hIAP activ	hIAP act confirm
CC(=O)C1=C(C)NC(SCC(=O)c2cc(Cl)ccc2Cl)=C(C#N)C1c1ccco1 (stereo unspecified)	0.89	-18.4	15.6	11.0	0.8	1.18	·
CCNC(=S)N1C2CCC1CC(NC(=O)Nc1ccc(C(=O)OCC)cc1)C2 (stereo unspecified)	1.56	7.7	-11.5	-56.3	1.1	0.923	·
O=C(Cn1c(COc2ccccc2)nc2ccccc21)Nc1cccc(Cl)c1	1.06	1.0	-19.2	-6.3	1.2	0.99	·
C/C(=N\OCC(=O)OCC(=O)NC(=O)c1ccccc1)c1ccc2c(c1)OCO2	0.954	1.1	·	4.6	·	0.989	·
CC1CCCCC1NC(=O)COC(=O)c1ccccc1NC(=O)c1ccco1 (stereo unspecified)	1.02	81.5*	-12.4	-1.6	1.1	0.185	2.8
CCOc1cc(C(=O)NCCC(=O)N2CCC3(CC2)NCCc2[nH]cnc23)cc(OCC)c1OCC	1.01	-10.8	·	-1.2	·	1.11	·
O=C(NCCCc1ccccc1)c1ccc(CS(=O)Cc2ccc(Cl)cc2)o1 (stereo unspecified)	0.941	38.9*	·	5.9	·	0.611	-22.2
O=C(COc1ccc(Br)cc1)NCCCn1ccnc1	0.994	-155.4	·	0.6	·	2.55*	50.5
Cc1nc2c3ccccc3nc(NNC(=O)CCC(=O)NCCC(C)C)n2n1	0.864	-111.3	-9.7	13.6	1.1	2.11*	-64.4*
CCOc1ccc(-c2nnc(SCC(=O)N3CCNC3=O)o2)cc1	1.04	-14.3	·	-3.7	·	1.14	·
CCCCCCc1nc(C(N)=O)c2[nH]c(=O)n(-c3ccccc3F)c2n1	1.09	-110.2	·	-8.7	·	2.1*	-15.1
CSCCC(NC(=O)c1ccccc1Br)C(=O)NNC(=O)c1csc(N2CCOCC2)n1 (stereo unspecified)	0.942	-110.4	·	5.8	·	2.1*	-6.5
COc1cc(/C=C2\SC(=S)N(Nc3ccccc3)C2=O)ccc1O	0.587	39.6*	-3.5	41.3*	1	0.604	7.7
CN(C)S(=O)(=O)c1cccc(NC(=S)NNC(=O)c2cc3ccccc3cc2O)c1	0.9	-164.7	·	10.0	·	2.65*	72.3
CN(CC(=O)Nc1ccc(F)cc1)C(=O)CN1C(=O)NC2(CCCc3ccccc32)C1=O (stereo unspecified)	1.08	-2.7	·	-8.3	·	1.03	·
CCOC(=O)c1sc(NC(=O)CSc2n[nH]c(-c3ccc(Cl)cc3Cl)n2)c(C#N)c1C	0.675	69.2*	13.0	32.5	0.9	0.308	-1.0
COc1ccccc1NC1CCCCC1NS(=O)(=O)c1ccccc1 (stereo unspecified)	1.07	-17.4	·	-6.9	·	1.17	·
Cc1cccc(N(O)C(=O)Nc2cccc(Cl)c2)c1	1.32	-16.3	·	-32.0	·	1.16	·
NCCNc1ccc(C(=O)N2c3ccccc3Sc3ccccc32)cc1[N+](=O)[O-]	0.961	-246.0	·	3.9	·	3.46*	-42.5
O=C(O)c1cccc(CSc2n[nH]c(-c3ccc(Cl)cc3Cl)n2)c1	1.02	40.2*	22.6	-1.6	0.8	0.598	-18.2
COc1ccccc1/C=C1\CCC(C2CCCC2)C1=O (stereo unspecified)	0.941	8.6	·	5.9	·	0.914	·
CC(C)=CCc1c(O)ccc2c1OC(c1ccc(O)c(O)c1)CC2=O (stereo unspecified)	0.679	68.1*	20.1	32.1	0.8	0.319	25.8
CN1/C(=C/c2cccc[n+]2CCO)Sc2ccccc21	1	36.8*	·	-0.1	·	0.632	11.3
CCC1(c2ccccc2)NC(=O)N(CC(=O)NC2CCCC2)C1=O (stereo unspecified)	0.955	-18.6	·	4.5	·	1.19	·
CN(C(=O)CSc1nnc(N)s1)C1CCCCC1	1	19.8	·	0.0	·	0.802	·
Cc1ccccc1/C=N/n1c(-c2cc(-c3ccccc3)n[nH]2)n[nH]c1=S	1.01	-104.5	·	-1.4	·	2.04*	-2.7
O=C(NC1CCCCCC1)c1ccc(-n2cnnc2)cc1	1.02	35.1*	·	-2.1	·	0.649	-58.8*
CCSc1nnc(NC(=O)c2ccc3ccccc3n2)s1	0.85	-112.6	0.9	15.0	1	2.13*	-7.1
COc1ccccc1C(=O)NCC(=O)NNc1ncnc(N)c1[N+](=O)[O-]	0.752	-159.2	-30.4	24.8	1.3	2.59*	-30.7

Screens deposited in PubChem by Sanford-Burnham Center for Chemical Genomics.
